Test results from publication PMC11871924 (International Journal of Nanomedicine, 2025).

Experiments:
[1] = target: BSA (Bos taurus, UniProt P02769); format: binding, bovine; conditions: 2–10 μM quencher, BSA 2 μM
Outline: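 BSA (2 μM) titrated with test compound at 0, 2, 4, 6, 8, 10 μM (0–20 μM for one reagent). Site competition used phenylbutazone, ibuprofen or digitoxin (2 μM final) added before the test compound. Steady-state BSA fluorescence was measured without and with quencher. Kq, Kb and n were calculated from the quenching formulas, taking biomolecule average lifetime as 10−8 s.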

[2] = tested on: H22 orthotopic liver tumors; experiment: Mouse orthotopic H22 hepatocellular carcinoma model; format: in vivo, BALB/c mice
Outline: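 Female BALB/c mice (6–8 weeks) received 106 log-phase H22 cells in matrix gel, injected into an exteriorised liver lobe via abdominal incision. At ~50 mm3 tumours, groups (n=5) received i.v. PBS (100 μL), 100 μL nanoparticles daily for 6 days, or oxaliplatin 5 mg/kg every two days ×3. Growth was imaged by IVIS after i.p. D-luciferin (200 μL, 15 mg/mL) on days 5, 10, 15. Body weight was recorded.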

[3] = tested on: VX2 orthotopic liver tumors; experiment: Rabbit VX2 orthotopic liver tumor model, DSA-guided arterial infusion, PET/CT; format: in vivo, New Zealand White rabbits; conditions: n=4, mean ± s.d.
Outline: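 New Zealand White rabbits (4 months, n=4/group) had 1 mm3 VX2 tumour blocks implanted in the left liver lobe under ultrasound, followed by i.m. penicillin for 3 days and CT sizing. DSA-guided hepatic arterial infusion delivered PBS, oxaliplatin or test nanoparticles (5 mg/kg), doses converted by body surface area. Tumour SUV was measured by PET/CT before and 7 days after infusion.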

Chain of BSA (P02769 25-607): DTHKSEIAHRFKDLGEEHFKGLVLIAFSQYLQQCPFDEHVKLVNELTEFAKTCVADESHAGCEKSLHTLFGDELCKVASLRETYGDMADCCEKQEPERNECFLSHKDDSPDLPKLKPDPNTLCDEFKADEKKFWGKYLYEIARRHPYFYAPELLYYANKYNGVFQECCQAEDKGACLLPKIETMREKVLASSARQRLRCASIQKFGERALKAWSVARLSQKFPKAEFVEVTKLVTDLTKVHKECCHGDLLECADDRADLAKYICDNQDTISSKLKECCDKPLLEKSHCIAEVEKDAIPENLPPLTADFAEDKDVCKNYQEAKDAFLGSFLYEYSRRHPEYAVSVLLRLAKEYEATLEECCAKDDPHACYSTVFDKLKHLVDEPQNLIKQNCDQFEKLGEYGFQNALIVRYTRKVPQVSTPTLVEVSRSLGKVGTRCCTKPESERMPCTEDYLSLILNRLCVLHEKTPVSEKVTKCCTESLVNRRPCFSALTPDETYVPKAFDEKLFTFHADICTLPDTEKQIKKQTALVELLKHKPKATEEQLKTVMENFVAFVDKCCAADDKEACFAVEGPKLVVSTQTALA

| Quenching of BSA Trp-214 fluorescence emission [1] | Compound | Body weight of some mice during treatment ([2]; decrease from the initial 20 g, oxaliplatin 5 mg/kg i.v. every two days ×3) [g] | Effect on orthotopic tumors (in vivo imaging) ([2]; mouse orthotopic H22 model, i.v., n=5) | Tumor standardized uptake value (SUV) before treatment [3] |
| --- | --- | --- | --- | --- |
| could quench | Ir(ppy)2-diimi dazole [Ir-diim] | – | – | – |
| – | O=C1[O][Pt]2([NH][C@@H]3CCCC[C@H]3[NH]2)[O]C1=O [oxaliplatin] | 13 | effectively inhibited | 5.44±0.43 |
